Measured values reported in ChEMBL document CHEMBL5724801, “EUbOPEN Chemogenomics Library - Multiplex” (2024).
Several values for one entry are separate records, joined by “and”; a condition that tells them apart may be missing. Identical values can stand only once.

Tested on: HEK-293T
Test: Multiplex assay against HEK293T
Assay type: toxicity, cell-based
Settings: human
Method in brief: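 At seeding, live cells were stained with Hoechst33342, BioTracker Green Microtubule Cytoskeleton Dye, MitoTracker Red and Annexin V Alexa Fluor 680. After compound addition they were imaged on a CQ1 microscope at 37°C and 5% CO2, and CellPathfinder machine-learning gating sorted them into Hoechst high-intensity objects or normal cells, with normal cells further split into healthy, pyknosed or fragmented nuclei and pyknosed cells into mitotic or apoptotic. Tubulin, mitochondrial-mass and membrane-permeability phenotypes are given as per cents of cells with healthy nuclei.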

[1] = 12 h, 1 µM, compound concentration 1 uM
[2] = 12 h, 10 µM, compound concentration 10 uM
[3] = 24 h, 1 µM, compound concentration 1 uM
[4] = 24 h, 10 µM, compound concentration 10 uM
[5] = 48 h, 1 µM, compound concentration 1 uM
[6] = 48 h, 10 µM, compound concentration 10 uM

## CC[C@H]1OC(=O)[C@H](C)[C@@H](O[C@H]2C[C@@](C)(OC)[C@@H](O)[C@H](C)O2)[C@H](C)[C@@H](O[C@@H]2O[C@H](C)C[C@H](N(C)C)[C@H]2O)[C@@]2(C)CC(C)=C(O2)[C@H](C)[C@@H](O)[C@]1(C)O
[1]
  Population Apoptotic (%): 35% and 45%
  Population Fragmented Nuclei (%): 8% and 3%
  Population Healthy Nuclei (%): 74% and 84%
  Population Hoechst High Intensity Objects (%): 6% and 7%
  Population Membrane Permeable-Phenotype (%): 0%
  Population Mitochondria Different-Phenotype (%): 56% and 72%
  Population Mitotic Cells (%): 64% and 54%
  Population Normal (%): 93% and 92%
  Population Pyknosed Nuclei (%): 17% and 11%
  Population Tubulin-Different-Phenotype (%): 41% and 27%
  Total Cell Count: 367 and 300
[2]
  Population Apoptotic (%): 55% and 56%
  Population Fragmented Nuclei (%): 8% and 11%
  Population Healthy Nuclei (%): 71% and 72%
  Population Hoechst High Intensity Objects (%): 13% and 10%
  Population Membrane Permeable-Phenotype (%): 0%
  Population Mitochondria Different-Phenotype (%): 87% and 91%
  Population Mitotic Cells (%): 44% and 43%
  Population Normal (%): 86% and 89%
  Population Pyknosed Nuclei (%): 19% and 16%
  Population Tubulin-Different-Phenotype (%): 76% and 77%
  Total Cell Count: 383 and 217
[3]
  Population Apoptotic (%): 20% and 35%
  Population Fragmented Nuclei (%): 8%
  Population Healthy Nuclei (%): 78%
  Population Hoechst High Intensity Objects (%): 3% and 6%
  Population Membrane Permeable-Phenotype (%): 0%
  Population Mitochondria Different-Phenotype (%): 35% and 49%
  Population Mitotic Cells (%): 79% and 64%
  Population Normal (%): 96% and 93%
  Population Pyknosed Nuclei (%): 13% and 12%
  Population Tubulin-Different-Phenotype (%): 24% and 22%
  Total Cell Count: 493 and 371
[4]
  Population Apoptotic (%): 42% and 70%
  Population Fragmented Nuclei (%): 9% and 10%
  Population Healthy Nuclei (%): 75% and 71%
  Population Hoechst High Intensity Objects (%): 11% and 10%
  Population Membrane Permeable-Phenotype (%): 0%
  Population Mitochondria Different-Phenotype (%): 74% and 87%
  Population Mitotic Cells (%): 57% and 29%
  Population Normal (%): 88% and 89%
  Population Pyknosed Nuclei (%): 15% and 18%
  Population Tubulin-Different-Phenotype (%): 75% and 80%
  Total Cell Count: 499 and 254
[5]
  Population Apoptotic (%): 30% and 21%
  Population Fragmented Nuclei (%): 12%
  Population Healthy Nuclei (%): 76% and 78%
  Population Hoechst High Intensity Objects (%): 8% and 6%
  Population Membrane Permeable-Phenotype (%): 0%
  Population Mitochondria Different-Phenotype (%): 28% and 34%
  Population Mitotic Cells (%): 69% and 78%
  Population Normal (%): 91% and 93%
  Population Pyknosed Nuclei (%): 11% and 9%
  Population Tubulin-Different-Phenotype (%): 21% and 20%
  Total Cell Count: 718 and 584
[6]
  Population Apoptotic (%): 50% and 53%
  Population Fragmented Nuclei (%): 12%
  Population Healthy Nuclei (%): 74% and 75%
  Population Hoechst High Intensity Objects (%): 10% and 12%
  Population Membrane Permeable-Phenotype (%): 1% and 0%
  Population Mitochondria Different-Phenotype (%): 61% and 84%
  Population Mitotic Cells (%): 50% and 46%
  Population Normal (%): 89% and 87%
  Population Pyknosed Nuclei (%): 12% and 11%
  Population Tubulin-Different-Phenotype (%): 56% and 73%
  Total Cell Count: 671 and 300

## N#Cc1c(N)nc(SCc2csc(-c3ccc(Cl)cc3)n2)c(C#N)c1-c1ccc(OCCO)cc1 [CAPADENOSON]
[1]
  Population Apoptotic (%): 36% and 54%
  Population Fragmented Nuclei (%): 6%
  Population Healthy Nuclei (%): 79% and 80%
  Population Hoechst High Intensity Objects (%): 8% and 4%
  Population Membrane Permeable-Phenotype (%): 0%
  Population Mitochondria Different-Phenotype (%): 59% and 60%
  Population Mitotic Cells (%): 63% and 45%
  Population Normal (%): 91% and 95%
  Population Pyknosed Nuclei (%): 13% and 12%
  Population Tubulin-Different-Phenotype (%): 44% and 34%
  Total Cell Count: 373 and 375
[2]
  Population Apoptotic (%): 57% and 70%
  Population Fragmented Nuclei (%): 7% and 6%
  Population Healthy Nuclei (%): 75% and 73%
  Population Hoechst High Intensity Objects (%): 12% and 14%
  Population Membrane Permeable-Phenotype (%): 0% and 1%
  Population Mitochondria Different-Phenotype (%): 82% and 85%
  Population Mitotic Cells (%): 42% and 29%
  Population Normal (%): 87% and 85%
  Population Pyknosed Nuclei (%): 17% and 20%
  Population Tubulin-Different-Phenotype (%): 62% and 63%
  Total Cell Count: 307 and 388
[3]
  Population Apoptotic (%): 36% and 37%
  Population Fragmented Nuclei (%): 5% and 7%
  Population Healthy Nuclei (%): 76% and 79%
  Population Hoechst High Intensity Objects (%): 6% and 4%
  Population Membrane Permeable-Phenotype (%): 2% and 0%
  Population Mitochondria Different-Phenotype (%): 38% and 44%
  Population Mitotic Cells (%): 63% and 62%
  Population Normal (%): 93% and 95%
  Population Pyknosed Nuclei (%): 17% and 12%
  Population Tubulin-Different-Phenotype (%): 34% and 23%
  Total Cell Count: 450 and 456
[4]
  Population Apoptotic (%): 65% and 73%
  Population Fragmented Nuclei (%): 8% and 4%
  Population Healthy Nuclei (%): 68%
  Population Hoechst High Intensity Objects (%): 14% and 13%
  Population Membrane Permeable-Phenotype (%): 0%
  Population Mitochondria Different-Phenotype (%): 94% and 89%
  Population Mitotic Cells (%): 34% and 26%
  Population Normal (%): 85% and 86%
  Population Pyknosed Nuclei (%): 22% and 26%
  Population Tubulin-Different-Phenotype (%): 62% and 61%
  Total Cell Count: 319 and 391
[5]
  Population Apoptotic (%): 31% and 32%
  Population Fragmented Nuclei (%): 10% and 11%
  Population Healthy Nuclei (%): 79% and 80%
  Population Hoechst High Intensity Objects (%): 4% and 3%
  Population Membrane Permeable-Phenotype (%): 1% and 2%
  Population Mitochondria Different-Phenotype (%): 32% and 23%
  Population Mitotic Cells (%): 68% and 67%
  Population Normal (%): 95% and 96%
  Population Pyknosed Nuclei (%): 10% and 8%
  Population Tubulin-Different-Phenotype (%): 23% and 18%
  Total Cell Count: 621 and 787
[6]
  Population Apoptotic (%): 66% and 63%
  Population Fragmented Nuclei (%): 11% and 12%
  Population Healthy Nuclei (%): 68% and 73%
  Population Hoechst High Intensity Objects (%): 12% and 10%
  Population Membrane Permeable-Phenotype (%): 0%
  Population Mitochondria Different-Phenotype (%): 89% and 88%
  Population Mitotic Cells (%): 33% and 36%
  Population Normal (%): 87% and 89%
  Population Pyknosed Nuclei (%): 20% and 14%
  Population Tubulin-Different-Phenotype (%): 67% and 64%
  Total Cell Count: 406 and 423

## COc1ccc(Cl)cc1[C@]1(F)C(=O)Nc2cc(C(F)(F)F)ccc21 [FLINDOKALNER]
[1]
  Population Apoptotic (%): 8.33% and 8.73%
  Population Fragmented Nuclei (%): 2.3% and 5.16%
  Population Hoechst High Intensity Objects (%): 0%
  Population Membrane Permeable-Phenotype (%): 0.56% and 0%
  Population Mitochondria Different-Phenotype (%): 45.76% and 33.33%
  Population Mitotic Cells (%): 91.67% and 91.27%
  Population Normal (%): 100%
  Population Pyknosed Nuclei (%): 39.47% and 81.29%
  Total Cell Count: 304 and 155
[2]
  Population Apoptotic (%): 11.41% and 18.18%
  Population Fragmented Nuclei (%): 2.47% and 3.73%
  Population Hoechst High Intensity Objects (%): 0.54% and 0%
  Population Membrane Permeable-Phenotype (%): 0.48% and 0%
  Population Mitochondria Different-Phenotype (%): 38.16% and 26.32%
  Population Mitotic Cells (%): 88.59% and 81.82%
  Population Normal (%): 99.46% and 100%
  Population Pyknosed Nuclei (%): 40.82% and 82.09%
  Total Cell Count: 367 and 134
[3]
  Population Apoptotic (%): 16.18% and 15.32%
  Population Fragmented Nuclei (%): 1.01% and 6.17%
  Population Hoechst High Intensity Objects (%): 0%
  Population Membrane Permeable-Phenotype (%): 3.37% and 0%
  Population Mitochondria Different-Phenotype (%): 17.98% and 10.71%
  Population Mitotic Cells (%): 83.82% and 84.68%
  Population Normal (%): 100%
  Population Pyknosed Nuclei (%): 27.36% and 76.54%
  Population Tubulin-Different-Phenotype (%): 11.8% and 10.71%
[4]
  Population Apoptotic (%): 13.79% and 23.64%
  Population Fragmented Nuclei (%): 2.57% and 5.62%
  Population Healthy Nuclei (%): 68.77% and 25.62%
  Population Hoechst High Intensity Objects (%): 0.2% and 0%
  Population Membrane Permeable-Phenotype (%): 0.86% and 0%
  Population Mitochondria Different-Phenotype (%): 23.28% and 12.2%
  Population Mitotic Cells (%): 86.21% and 76.36%
  Population Normal (%): 99.8% and 100%
  Population Pyknosed Nuclei (%): 28.66% and 68.75%
[5]
  Population Fragmented Nuclei (%): 2.21% and 2.93%
  Population Healthy Nuclei (%): 85.07% and 54.63%
  Population Hoechst High Intensity Objects (%): 0%
  Population Membrane Permeable-Phenotype (%): 4.29% and 2.68%
  Population Mitochondria Different-Phenotype (%): 14.16% and 20.54%
  Population Mitotic Cells (%): 96% and 72.41%
  Population Normal (%): 100%
[6]
  Population Apoptotic (%): 9.02% and 19.67%
  Population Fragmented Nuclei (%): 2.19% and 4.66%
  Population Healthy Nuclei (%): 86.19% and 63.73%
  Population Hoechst High Intensity Objects (%): 0% and 0.52%
  Population Membrane Permeable-Phenotype (%): 7.07% and 1.63%
  Population Mitochondria Different-Phenotype (%): 21.1% and 21.95%
  Population Mitotic Cells (%): 90.98% and 80.33%
  Population Normal (%): 100% and 99.48%
  Population Pyknosed Nuclei (%): 11.62% and 31.61%
